Assays:
[1] = system: Brain; test: Biodistribution in ddY mouse brain at 0.2 to 0.4 uCi, iv after 60 mins; format: ADME, organism-based; conditions: in vivo, 1 h
Outline: (§1)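 Radiotracer (0.2–0.4 μCi) given as a single tail-vein injection of 100 μL saline containing 10 μL ethanol to normal ddY mice (5 weeks old, 25–30 g). Mice were sacrificed at set times after injection. Organs were excised and weighed, and radioactivity was counted in an automatic gamma counter.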

[2] = system: Brain; test: Biodistribution in ddY mouse brain at 0.2 to 0.4 uCi, iv after 30 mins; format: ADME, organism-based; conditions: in vivo, 0.5 h; outline: as §1
[3] = system: Brain; test: Biodistribution in ddY mouse brain at 0.2 to 0.4 uCi, iv after 10 mins; format: ADME, organism-based; conditions: in vivo; outline: as §1
[4] = system: Brain; test: Biodistribution in ddY mouse brain at 0.2 to 0.4 uCi, iv after 2 mins; format: ADME, organism-based; conditions: in vivo; outline: as §1
[5] = system: Stomach; test: Biodistribution in ddY mouse stomach at 0.2 to 0.4 uCi, iv after 60 mins measured per gram of organ; format: ADME, organism-based; conditions: in vivo, 1 h; outline: as §1
[6] = system: Stomach; test: Biodistribution in ddY mouse stomach at 0.2 to 0.4 uCi, iv after 30 mins measured per gram of organ; format: ADME, organism-based; conditions: in vivo, 0.5 h; outline: as §1
[7] = system: Stomach; test: Biodistribution in ddY mouse stomach at 0.2 to 0.4 uCi, iv after 10 mins measured per gram of organ; format: ADME, organism-based; conditions: in vivo; outline: as §1
[8] = system: Stomach; test: Biodistribution in ddY mouse stomach at 0.2 to 0.4 uCi, iv after 2 mins measured per gram of organ; format: ADME, organism-based; conditions: in vivo; outline: as §1
[9] = system: Heart; test: Biodistribution in ddY mouse heart at 0.2 to 0.4 uCi, iv after 60 mins; format: ADME, organism-based; conditions: in vivo, 1 h; outline: as §1
[10] = system: Heart; test: Biodistribution in ddY mouse heart at 0.2 to 0.4 uCi, iv after 30 mins; format: ADME, organism-based; conditions: in vivo, 0.5 h; outline: as §1
[11] = system: Heart; test: Biodistribution in ddY mouse heart at 0.2 to 0.4 uCi, iv after 10 mins; format: ADME, organism-based; conditions: in vivo; outline: as §1
[12] = system: Heart; test: Biodistribution in ddY mouse heart at 0.2 to 0.4 uCi, iv after 2 mins; format: ADME, organism-based; conditions: in vivo; outline: as §1
[13] = system: Pancreas; test: Biodistribution in ddY mouse pancreas at 0.2 to 0.4 uCi, iv after 60 mins; format: ADME, organism-based; conditions: in vivo, 1 h; outline: as §1
[14] = system: Pancreas; test: Biodistribution in ddY mouse pancreas at 0.2 to 0.4 uCi, iv after 30 mins; format: ADME, organism-based; conditions: in vivo, 0.5 h; outline: as §1
[15] = system: Pancreas; test: Biodistribution in ddY mouse pancreas at 0.2 to 0.4 uCi, iv after 10 mins; format: ADME, organism-based; conditions: in vivo; outline: as §1
[16] = system: Pancreas; test: Biodistribution in ddY mouse pancreas at 0.2 to 0.4 uCi, iv after 2 mins; format: ADME, organism-based; conditions: in vivo; outline: as §1
[17] = system: Spleen; test: Biodistribution in ddY mouse spleen at 0.2 to 0.4 uCi, iv after 60 mins; format: ADME, organism-based; conditions: in vivo, 1 h; outline: as §1
[18] = system: Spleen; test: Biodistribution in ddY mouse spleen at 0.2 to 0.4 uCi, iv after 30 mins; format: ADME, organism-based; conditions: in vivo, 0.5 h; outline: as §1
[19] = system: Spleen; test: Biodistribution in ddY mouse spleen at 0.2 to 0.4 uCi, iv after 10 mins; format: ADME, organism-based; conditions: in vivo; outline: as §1
[20] = system: Spleen; test: Biodistribution in ddY mouse spleen at 0.2 to 0.4 uCi, iv after 2 mins; format: ADME, organism-based; conditions: in vivo; outline: as §1
[21] = system: Intestine; test: Biodistribution in ddY mouse intestine at 0.2 to 0.4 uCi, iv after 60 mins; format: ADME, organism-based; conditions: in vivo, 1 h; outline: as §1
[22] = system: Intestine; test: Biodistribution in ddY mouse intestine at 0.2 to 0.4 uCi, iv after 30 mins; format: ADME, organism-based; conditions: in vivo, 0.5 h; outline: as §1
[23] = system: Intestine; test: Biodistribution in ddY mouse intestine at 0.2 to 0.4 uCi, iv after 10 mins; format: ADME, organism-based; conditions: in vivo; outline: as §1
[24] = system: Intestine; test: Biodistribution in ddY mouse intestine at 0.2 to 0.4 uCi, iv after 2 mins; format: ADME, organism-based; conditions: in vivo; outline: as §1
[25] = system: Kidney; test: Biodistribution in ddY mouse kidney at 0.2 to 0.4 uCi, iv after 60 mins; format: ADME, organism-based; conditions: in vivo, 1 h; outline: as §1
[26] = system: Kidney; test: Biodistribution in ddY mouse kidney at 0.2 to 0.4 uCi, iv after 30 mins; format: ADME, organism-based; conditions: in vivo, 0.5 h; outline: as §1
[27] = system: Kidney; test: Biodistribution in ddY mouse kidney at 0.2 to 0.4 uCi, iv after 10 mins; format: ADME, organism-based; conditions: in vivo; outline: as §1
[28] = system: Kidney; test: Biodistribution in ddY mouse kidney at 0.2 to 0.4 uCi, iv after 2 mins; format: ADME, organism-based; conditions: in vivo; outline: as §1
[29] = system: Liver; test: Biodistribution in ddY mouse liver at 0.2 to 0.4 uCi, iv after 60 mins; format: ADME, organism-based; conditions: in vivo, 1 h; outline: as §1
[30] = system: Liver; test: Biodistribution in ddY mouse liver at 0.2 to 0.4 uCi, iv after 2 mins; format: ADME, organism-based; conditions: in vivo; outline: as §1
[31] = system: Liver; test: Biodistribution in ddY mouse liver at 0.2 to 0.4 uCi, iv after 10 mins; format: ADME, organism-based; conditions: in vivo; outline: as §1
[32] = system: Liver; test: Biodistribution in ddY mouse liver at 0.2 to 0.4 uCi, iv after 30 mins; format: ADME, organism-based; conditions: in vivo, 0.5 h; outline: as §1
[33] = system: Blood; test: Biodistribution in ddY mouse blood at 0.2 to 0.4 uCi, iv after 60 mins; format: ADME, organism-based; conditions: in vivo, 1 h; outline: as §1
[34] = system: Blood; test: Biodistribution in ddY mouse blood at 0.2 to 0.4 uCi, iv after 30 mins; format: ADME, organism-based; conditions: in vivo, 0.5 h; outline: as §1
[35] = system: Blood; test: Biodistribution in ddY mouse blood at 0.2 to 0.4 uCi, iv after 10 mins; format: ADME, organism-based; conditions: in vivo; outline: as §1
[36] = system: Blood; test: Biodistribution in ddY mouse blood at 0.2 to 0.4 uCi, iv after 2 mins; format: ADME, organism-based; conditions: in vivo; outline: as §1
[37] = Displacement of [125I]IMPY from amyloid beta42 by gamma counting

Row | Structure (SMILES) | Drug uptake [1] [% ID/g] | Drug uptake [2] [% ID/g] | Drug uptake [3] [% ID/g] | Drug uptake [4] [% ID/g] | Drug uptake [5] [%ID] | Drug uptake [6] [%ID] | Drug uptake [7] [%ID] | Drug uptake [8] [%ID] | Drug uptake [9] [% ID/g] | Drug uptake [10] [% ID/g] | Drug uptake [11] [% ID/g] | Drug uptake [12] [% ID/g] | Drug uptake [13] [% ID/g] | Drug uptake [14] [% ID/g] | Drug uptake [15] [% ID/g] | Drug uptake [16] [% ID/g] | Drug uptake [17] [% ID/g] | Drug uptake [18] [% ID/g] | Drug uptake [19] [% ID/g] | Drug uptake [20] [% ID/g] | also measured
1 | COc1ccc(-c2cc3cc([125I])ccc3[nH]2)cc1 | 1.16 | 1.36 | 2.07 | 2.11 | 3.06 | 2.67 | 1.38 | 0.72 | 1.06 | 1.47 | 2.97 | 7.72 | 1.29 | 1.95 | 3.94 | 4.54 | 2.02 | 2.96 | 3.43 | 4.22 | Drug uptake [21]: 20.35 % ID/g; Drug uptake [22]: 12.32 % ID/g; Drug uptake [23]: 6.85 % ID/g; Drug uptake [24]: 1.9 % ID/g; Drug uptake [25]: 2.05 % ID/g; Drug uptake [26]: 2.89 % ID/g; Drug uptake [27]: 4.96 % ID/g; Drug uptake [28]: 8.76 % ID/g; Drug uptake [29]: 8.22 % ID/g; Drug uptake [30]: 17.81 % ID/g; Drug uptake [31]: 13.96 % ID/g; Drug uptake [32]: 10.38 % ID/g; Drug uptake [33]: 0.74 % ID/g; Drug uptake [34]: 1.38 % ID/g; Drug uptake [35]: 1.97 % ID/g; Drug uptake [36]: 3.59 % ID/g
2 | OCCOc1ccc(-c2cc3cc([125I])ccc3[nH]2)cc1 | 1.82 | 1.93 | 2.62 | 2.13 | 1.62 | 2.11 | 1.97 | 0.97 | 1.36 | 2.97 | 5.84 | 12.91 | 2.22 | 3.57 | 5.59 | 5.55 | 2.39 | 4.75 | 7.09 | 7.56 | Drug uptake [21]: 18.98 % ID/g; Drug uptake [22]: 11.32 % ID/g; Drug uptake [23]: 5.76 % ID/g; Drug uptake [24]: 1.97 % ID/g; Drug uptake [25]: 2.76 % ID/g; Drug uptake [26]: 6.77 % ID/g; Drug uptake [27]: 9.35 % ID/g; Drug uptake [28]: 11.93 % ID/g; Drug uptake [29]: 8.17 % ID/g; Drug uptake [30]: 17.69 % ID/g; Drug uptake [31]: 16.77 % ID/g; Drug uptake [32]: 13.42 % ID/g; Drug uptake [33]: 0.8 % ID/g; Drug uptake [34]: 1.26 % ID/g; Drug uptake [35]: 1.6 % ID/g; Drug uptake [36]: 4.07 % ID/g
3 | CNc1ccc(-c2cc3cc(I)ccc3[nH]2)cc1 |  |  |  |  |  |  |  |  |  |  |  |  |  |  |  |  |  |  |  |  | Ki [37]: 27 nM
4 | CNc1ccc(-c2cc3cc([125I])ccc3[nH]2)cc1 | 0.83 | 1.42 | 1.68 | 1.1 | 1.68 | 2.55 | 1.34 | 0.52 | 1.88 | 2.96 | 3.59 | 5.68 | 1.27 | 2.12 | 2.87 | 2.31 | 5.89 | 10.34 | 19.67 | 7.83 | Drug uptake [21]: 9.48 % ID/g; Drug uptake [22]: 8.54 % ID/g; Drug uptake [23]: 3.57 % ID/g; Drug uptake [24]: 0.97 % ID/g; Drug uptake [25]: 2.61 % ID/g; Drug uptake [26]: 3.84 % ID/g; Drug uptake [27]: 4.31 % ID/g; Drug uptake [28]: 5.53 % ID/g; Drug uptake [29]: 15.89 % ID/g; Drug uptake [30]: 22.85 % ID/g; Drug uptake [31]: 26.83 % ID/g; Drug uptake [32]: 23.07 % ID/g; Drug uptake [33]: 0.8 % ID/g; Drug uptake [34]: 1.36 % ID/g; Drug uptake [35]: 1.71 % ID/g; Drug uptake [36]: 3.77 % ID/g
5 | CN(C)c1ccc(-c2cc3cc([125I])ccc3[nH]2)cc1 | 0.71 | 0.96 | 1.19 | 1.19 | 16.26 | 17.77 | 10.65 | 4.03 | 1.84 | 1.87 | 4.82 | 8.08 | 2.3 | 3.1 | 4.13 | 5.21 | 2.24 | 2.6 | 3.28 | 4.13 | Drug uptake [21]: 6.08 % ID/g; Drug uptake [22]: 4.52 % ID/g; Drug uptake [23]: 3.09 % ID/g; Drug uptake [24]: 1.8 % ID/g; Drug uptake [25]: 4.71 % ID/g; Drug uptake [26]: 4.58 % ID/g; Drug uptake [27]: 4.46 % ID/g; Drug uptake [28]: 9.49 % ID/g; Drug uptake [29]: 3.24 % ID/g; Drug uptake [30]: 10.2 % ID/g; Drug uptake [31]: 5.14 % ID/g; Drug uptake [32]: 3.55 % ID/g; Drug uptake [33]: 3.29 % ID/g; Drug uptake [34]: 3.68 % ID/g; Drug uptake [35]: 4.53 % ID/g; Drug uptake [36]: 6.18 % ID/g

— ChEMBL document CHEMBL1177647, “Synthesis and characterization of novel phenylindoles as potential probes for imaging of β-amyloid plaques in the brain” (Bioorg Med Chem, 2010)
